Source: PubChem (Broad Institute)
Rows were chosen to be rich in hits. Some 1.3% of all compounds tested hit in one or more screens of this group.
MLL AF4-AF9 inh: inhibitors of AF4 peptide binding to AF9, primary screen, biochemical, AlphaScreen, biotin-AF4 peptide, FLAG-AF9, single point. inhibition, % at 10 µM. 350,000 tested, 0.47% active. AID 651704, 2012;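 active = every replicate reaching a set inhibition limit, whatever the replicate mean, cut at about 25% in these data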;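 note: 0% = plate neutral control median and 100% = total signal loss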
ERp5 inh: inhibitors of ERp5-driven insulin aggregation, primary screen, biochemical, turbidity, absorbance 650 nm, single point; 90 min; inhibition, % at 9.99 µM; 350,000 tested, 0.05% active;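 active = mean replicate inhibition above about 25%, with every replicate also reaching it, limit read from the data, passing the limit was not always enough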
SIRT5 block: SIRT5 desuccinylase inhibitors, primary screen, biochemical, fluorescence imaging, single point, set 5; NAD-dependent protein deacylase sirtuin-5, mitochondrial (Homo sapiens), Q9NXA8; Purified SirT5, succinyl-peptide AMC, trypsin-coupled fluorescence; inhibition, % at 15 µM; 330,000 tested, 1.1% active; in the data active = inhibition above about 15%
FN deposit inh: inhibitors of fibronectin matrix deposition, primary screen, AH1F cells, Alexa488-fibronectin fluorescence, plate reader | AH1F fibroblasts, overnight | inhibition, % at 12.6 µM | AID 743247, 2014 | 350,000 tested, 0.086% active;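 active = mean inhibition across replicates of 30% or more, regardless of how many single replicates reach that level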;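 note: positive control wells lacked labelled fibronectin entirely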
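Assay system: AH1F fibroblast monolayer, labelled fibronectin deposition. Amount: 10000 cells per well. Also added: labelled fibronectin 24 nM. Compound: single-point pinned compound. Incubation: cell attachment 1 h, compound and FN exposure overnight. Detection: fluorescence after three HBSS washes, excitation 485 nm, emission 525 nm. Read-out: inhibition of fibronectin deposition signal.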
PDI turbidity: inhibitors of human PDI, primary screen, biochemical, turbidity, single point, plate reader; PDI insulin aggregation turbidity, A650, 90 min; inhibition, % at 10 µM; 350,000 tested, 0.052% active; AID 588391, 2011;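 active = mean inhibition across replicates of 30% or more, whatever share of single replicates reach that level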
Target sequence (P07237 whole entry, looked up): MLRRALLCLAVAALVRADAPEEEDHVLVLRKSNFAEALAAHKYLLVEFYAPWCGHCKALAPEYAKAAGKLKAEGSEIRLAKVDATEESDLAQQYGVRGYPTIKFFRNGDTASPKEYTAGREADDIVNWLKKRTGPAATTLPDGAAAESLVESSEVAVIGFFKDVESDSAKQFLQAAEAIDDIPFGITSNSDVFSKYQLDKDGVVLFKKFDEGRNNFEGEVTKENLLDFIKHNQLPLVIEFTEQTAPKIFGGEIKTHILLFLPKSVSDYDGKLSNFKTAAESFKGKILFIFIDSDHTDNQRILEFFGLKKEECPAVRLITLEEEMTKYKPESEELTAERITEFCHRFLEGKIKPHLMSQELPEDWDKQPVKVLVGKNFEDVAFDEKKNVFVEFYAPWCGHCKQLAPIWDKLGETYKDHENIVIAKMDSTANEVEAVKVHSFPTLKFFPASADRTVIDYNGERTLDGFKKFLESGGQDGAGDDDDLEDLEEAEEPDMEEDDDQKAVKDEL
Numbers without * were called inactive; . = no result given.

SMILES	MLL AF4-AF9 inh	ERp5 inh	SIRT5 block	FN deposit inh	PDI turbidity
O=C(COc1ccc(Cl)cc1Br)OCC(=O)c1ccc[nH]1	0	-2	8	-9	3
COc1cc(/C=C2\SC(=Nc3ccc(Cl)c(C(=O)O)c3)NC2=O)c(Br)c(Br)c1O	2	-4	26*	-2	11
C[C@@H]1CN([C@H](C)CO)C(=O)Cc2cc(NS(=O)(=O)c3ccccc3)ccc2O[C@H]1CN(C)Cc1ccc(-c2ccccc2)cc1	-4	4	15*	.	.
C[C@@H]1CN([C@H](C)CO)S(=O)(=O)c2ccc(/C=C/c3ccccc3)cc2O[C@@H]1CN(C)C(=O)c1ccc2c(c1)OCO2	3	4	23*	.	.
O=C1c2ccccc2C(c2nnnn2Cc2ccccc2)N1Cc1ccco1 (stereo unspecified)	-1	1	15*	7	.
C#CCOCCOCCOCCNc1nc(N2CCN(C(=O)[C@H](CCCCN)n3cc([C@@H](N)CO)nn3)CC2)nc(N2CCN(C(=O)[C@H](CCCCN)n3cc([C@@H](N)CC(C)C)nn3)CC2)n1	29*	-2	-4	2	-3
CC(=O)N(C)C[C@H]1Oc2ncc(C#Cc3cccc(F)c3)cc2C(=O)N([C@H](C)CO)C[C@@H]1C	3	7	-1	6	.
Cc1cccc(-c2cc(=O)c(C(=O)O)cn2-c2ccc(F)cc2F)c1	1	-6	-7	14	-2
c1c[nH]c(CN2CCN(Cc3ncc[nH]3)CC2)n1	28*	0	-2	1	-1
C[C@H](CO)N1C[C@H](C)[C@@H](CN(C)Cc2ccc(-c3ccccc3)cc2)Oc2ccc(NS(=O)(=O)c3ccccc3)cc2CC1=O	1	1	18*	.	.
CC(C)CC#Cc1ccc2c(c1)O[C@H](CN(C)Cc1ccc(C(=O)O)cc1)[C@@H](C)CN([C@H](C)CO)S2(=O)=O	11	1	29*	.	.
O=C(c1ccc(Br)o1)N1CCN(C23CC4CC(CC(C4)C2)C3)CC1	8	-8	9	.	0
C[C@H](CO)N1C[C@H](C)[C@@H](CN(C)Cc2ccc(-c3ccccc3)cc2)Oc2c(NC(=O)CCCCCC(=O)Nc3ccccc3N)cccc2C1=O	2	4	6	.	.
C[C@@H]1CN([C@@H](C)CO)C(=O)c2cccc(NC(=O)CCCCCC(=O)Nc3ccccc3N)c2O[C@H]1CN(C)Cc1ccc(-c2ccccc2)cc1	-1	18	18*	11	.
COc1ccc2c3c(n(C)c2c1)[C@H](CO)N(Cc1ccccc1F)CC31CCN(CC2CC2)CC1	40*	5	-5	.	.
Nc1ccc(Cc2ccc(N)c(C(=O)O)c2)cc1C(=O)O	-10	-6	45*	.	16
CCn1c(CNC(=O)c2cccs2)n[nH]c1=S	25*	-5	-2	1	12
S=C(NCc1ccco1)NC1CCCc2ccccc21 (stereo unspecified)	5	-2	0	-8	-7
CC(=O)N(C)C[C@@H]1Oc2cc(C#CC(C)(C)O)ccc2S(=O)(=O)N([C@@H](C)CO)C[C@@H]1C	0	-8	-4	-4	.
Cc1c(NS(=O)(=O)c2cccc(C(=O)NCc3ccccc3Cl)c2)c(=O)n(-c2ccccc2)n1C	8	-2	16*	-5	0
C[C@@H]1CN([C@H](C)CO)C(=O)c2cccc(NS(=O)(=O)c3cn(C)cn3)c2O[C@@H]1CN(C)C(=O)Nc1cccc2ccccc12	-1	-2	1	-5	.
COc1cc(CN(CC(C)C)S(=O)(=O)c2ccccc2Br)cc(OC)c1	-2	-2	.	-33	14
O=C(/C=C/c1ccc(Cl)cc1Cl)Nc1cccc(S(=O)(=O)NC2=NCCC2)c1	1	-8	-1	33*	0
O=C(NC(CC(=O)N1CCN(c2ccccc2)CC1)c1ccccc1)c1ccccc1 (stereo unspecified)	1	5	.	.	6
COCCn1c(=S)[nH]c2sc3c(c2c1=O)CCC(C)C3 (stereo unspecified)	1	-1	-4	4	-6
COCC(=O)N1C[C@@H](C)[C@@H](OC)CN(C)C(=O)c2ccc(NC(=O)c3cc(C)on3)cc2OC[C@@H]1C	-2	6	34*	3	.
Cc1ccc(NC(=O)Cn2nnc(C(=O)Nc3ccc(F)c(Cl)c3)c2N)cc1	-10	.	-1	6	-10
CCCNC(=O)Nc1ccc2c(c1)C(=O)N(C)C[C@@H](OC)[C@H](C)CN(C(=O)CC)[C@H](C)CO2	.	.	.	8	.
O=C(O)c1ccc(-c2ccc(/C=c3/sc4nc5ccccc5n4c3=O)o2)cc1Cl	-1	4	24*	7	-13
C[C@@H]1CN([C@@H](C)CO)C(=O)Cc2cc(NS(=O)(=O)c3cccs3)ccc2O[C@H]1CN(C)Cc1ccc(C(F)(F)F)cc1	3	-2	16*	.	.
